Measurements reported in PMC6247064 (Cancer Science, 2018).
Where “and” joins values, the source holds several entries; their conditions need not be identical. Identical values can stand only once.

System: advanced solid tumors
Test: Phase 1 study: antitumor activity by RECIST version 1.1
Type: in vivo, human
Summary of the method: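 Adults with advanced solid tumors received the test compound at 80 or 105 mg/m2 by IV infusion on day 1 of each 14-day cycle. Tumors were measured by CT or MRI and scored with RECIST 1.1. Best overall response was the best response recorded from the start of treatment until disease progression. Patients counted if they had baseline and post-baseline tumor measurements.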

COc1cccc(OCCCN)c1-c1cc(Nc2cnc(C#N)cn2)n[nH]1 [Prexasertib] was tested, and the “Maximum tumor shrinkage from baseline, individual patients with esophageal SCC” value (80 mg/m^2, two patients with BOR of stable disease) was 20% and 13%, the BOR progressive disease (80 mg/m^2 group, 2 of 6 patients) was 33.3% and the BOR stable disease (80 mg/m^2 group, 4 of 6 patients) was 66.7%. The BOR progressive disease (105 mg/m^2 group, 1 of 5 evaluable patients) was 20.0%, the BOR stable disease (105 mg/m^2 group, 4 of 5 evaluable patients) was 80.0% and the “Complete response or partial response” value (all patients) was “No patients in the study had a complete response or partial response”. The “Best overall response of stable disease” value (patients with baseline and post-baseline tumor measurements, both doses) was 8 of 11.
